Assay results: ChEMBL document CHEMBL1681762, “Application of plant allylpolyalkoxybenzenes in synthesis of antimitotic phenstatin analogues” (2011)

System: Paracentrotus lividus
Experiment: Antiproliferative activity against sea urchin embryo assessed as cleavage arrest after 10 to 15 mins fertilization 45 to 60 mins before first mitotic cycle completion
Format: functional
Outline: (§1)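 Phenotypic in vivo assay on fertilized sea urchin eggs, scored for cleavage alteration or arrest. Reported value is the effective threshold concentration (EC), from duplicate measurements.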

| SMILES | EC |
| --- | --- |
| COc1ccc(C(=O)c2cc3c(c(OC)c2OC)OCO3)cc1O | 4 µM |
| COc1ccc(C(=O)c2cc(OC)c3c(c2OC)OCO3)cc1O | >4 µM |
| COc1ccc(C(=O)c2cc(OC)c3c(c2)OCO3)cc1O | 0.01 µM |
| COc1ccc(C(=O)c2cc(OC)c(OC)c(OC)c2OC)cc1O | >4 µM |
| COc1ccc(C(=O)c2ccc3c(c2)OCCO3)cc1O | 0.2 µM |
| COc1ccc(C(=O)c2ccc3c(c2)OCCO3)cc1 | 1 µM |
| COc1ccc(/C=C\c2cc(OC)c(OC)c(OC)c2)cc1O [COMBRETASTATIN A4] | 0.01 µM |
| COc1ccc(/C=C\c2cc(OC)c3c(c2)OCO3)cc1O [Combretastatin A-2] | 0.01 µM |
| COc1ccc(C(=O)c2cc(OC)c(OC)c(OC)c2)cc1O [PHENSTATIN] | 0.05 µM |

System: Paracentrotus lividus
Experiment: tubulin-destabilizing activity in sea urchin embryo assessed as embryo spinning treated immediately 8 to 10 hrs after fertilization
Format: functional
Outline: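 Free-swimming sea urchin blastulae were treated and monitored for behavioural change. Reported value is the effective threshold concentration (EC), from duplicate measurements.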

| SMILES | EC |
| --- | --- |
| COc1ccc(C(=O)c2cc3c(c(OC)c2OC)OCO3)cc1O | >5 µM |
| COc1ccc(C(=O)c2cc(OC)c3c(c2OC)OCO3)cc1O | >5 µM |
| COc1ccc(C(=O)c2cc(OC)c3c(c2)OCO3)cc1O | 0.1 µM |
| COc1ccc(C(=O)c2cc(OC)c(OC)c(OC)c2OC)cc1O | >5 µM |
| COc1ccc(C(=O)c2ccc3c(c2)OCCO3)cc1O | >5 µM |
| COc1ccc(C(=O)c2ccc3c(c2)OCCO3)cc1 | >5 µM |
| COc1ccc(/C=C\c2cc(OC)c(OC)c(OC)c2)cc1O [COMBRETASTATIN A4] | 0.05 µM |
| COc1ccc(/C=C\c2cc(OC)c3c(c2)OCO3)cc1O [Combretastatin A-2] | 0.05 µM |
| COc1ccc(C(=O)c2cc(OC)c(OC)c(OC)c2)cc1O [PHENSTATIN] | 0.5 µM |

System: Paracentrotus lividus
Experiment: Antiproliferative activity against sea urchin embryo assessed as cleavage alteration after 10 to 15 mins fertilization 45 to 60 mins before first mitotic cycle completion
Format: functional
Outline: as §1

| SMILES | EC |
| --- | --- |
| COc1ccc(C(=O)c2cc3c(c(OC)c2OC)OCO3)cc1O | 1 µM |
| COc1ccc(C(=O)c2cc(OC)c3c(c2OC)OCO3)cc1O | 2 µM |
| COc1ccc(C(=O)c2cc(OC)c3c(c2)OCO3)cc1O | 0.001 µM |
| COc1ccc(C(=O)c2cc(OC)c(OC)c(OC)c2OC)cc1O | 2 µM |
| COc1ccc(C(=O)c2ccc3c(c2)OCCO3)cc1O | 0.1 µM |
| COc1ccc(C(=O)c2ccc3c(c2)OCCO3)cc1 | 0.5 µM |
| COc1ccc(/C=C\c2cc(OC)c(OC)c(OC)c2)cc1O [COMBRETASTATIN A4] | 0.002 µM |
| COc1ccc(/C=C\c2cc(OC)c3c(c2)OCO3)cc1O [Combretastatin A-2] | 0.002 µM |
| COc1ccc(C(=O)c2cc(OC)c(OC)c(OC)c2)cc1O [PHENSTATIN] | 0.01 µM |
